According to ChEMBL document CHEMBL4330076, “Quinazolin-2,4-dione-Based Hydroxamic Acids as Selective Histone Deacetylase-6 Inhibitors for Treatment of Non-Small Cell Lung Cancer” (J Med Chem, 2019):
Calls of active or inactive are those of the source. The calls are words filed in the database; no cut-off is given here.

How the values were obtained:
[1] = species on record: Homo sapiens; assay: Selectivity ratio of IC50 for human full-length recombinant HDAC1 expressed in baculovirus infected Sf9 insect cells to IC50 for human full-length recombinant HDAC6 expressed in baculovirus infected Sf9 insect cells
[2] = tested on: Lewis lung carcinoma cell line; assay: Decrease in PD-L1 expression in mouse LL/2 cells at 10 uM after 24 hrs by Western blot analysis
[3] = tested on: Lewis lung carcinoma cell line; assay: Antitumor activity against mouse LL/2 cells implanted in C57BL/6 mouse assessed as tumor growth inhibition at 10 mg/kg, ip qd administered for 5 days; assay type: functional, organism-based
[4] = target: T1, Protein deacetylase HDAC6 (Mus musculus) (UniProt Q9Z2V5); assay: Inhibition of HDAC6 in mouse LL/2 cells assessed as reduction in PD-L1 expression at 10 uM after 24 hrs by Western blot analysis; assay type: cell-based
T1 sequence (whole entry): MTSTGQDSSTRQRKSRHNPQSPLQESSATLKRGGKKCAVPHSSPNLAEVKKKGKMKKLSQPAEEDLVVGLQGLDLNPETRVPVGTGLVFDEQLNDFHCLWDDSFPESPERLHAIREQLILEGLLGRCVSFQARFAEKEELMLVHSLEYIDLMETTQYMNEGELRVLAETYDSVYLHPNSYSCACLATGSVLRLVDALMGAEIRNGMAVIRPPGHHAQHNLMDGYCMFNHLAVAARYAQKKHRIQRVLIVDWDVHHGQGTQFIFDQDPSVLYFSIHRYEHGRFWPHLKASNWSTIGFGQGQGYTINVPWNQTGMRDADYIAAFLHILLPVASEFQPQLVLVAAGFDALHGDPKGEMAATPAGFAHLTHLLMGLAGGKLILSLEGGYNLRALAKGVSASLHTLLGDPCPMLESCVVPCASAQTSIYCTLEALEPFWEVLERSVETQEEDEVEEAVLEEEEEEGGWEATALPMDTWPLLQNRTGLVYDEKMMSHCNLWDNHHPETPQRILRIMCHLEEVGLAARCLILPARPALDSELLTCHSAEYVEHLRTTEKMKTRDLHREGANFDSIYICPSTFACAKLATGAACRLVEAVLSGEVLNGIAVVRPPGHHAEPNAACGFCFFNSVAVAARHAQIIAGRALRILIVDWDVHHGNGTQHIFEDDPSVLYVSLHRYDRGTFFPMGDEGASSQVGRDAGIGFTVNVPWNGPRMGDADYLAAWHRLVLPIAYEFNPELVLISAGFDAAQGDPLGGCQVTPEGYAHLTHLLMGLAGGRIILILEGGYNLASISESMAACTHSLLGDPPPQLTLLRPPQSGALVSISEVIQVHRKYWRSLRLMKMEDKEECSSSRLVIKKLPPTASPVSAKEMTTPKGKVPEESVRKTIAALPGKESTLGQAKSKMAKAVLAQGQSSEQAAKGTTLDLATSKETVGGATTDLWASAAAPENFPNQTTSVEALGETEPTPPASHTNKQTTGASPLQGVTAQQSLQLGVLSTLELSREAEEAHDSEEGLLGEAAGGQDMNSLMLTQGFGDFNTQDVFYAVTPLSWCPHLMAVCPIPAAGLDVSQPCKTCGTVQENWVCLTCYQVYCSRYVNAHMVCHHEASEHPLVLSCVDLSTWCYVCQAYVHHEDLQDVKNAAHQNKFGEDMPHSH

[5] = tested on: Lewis lung carcinoma cell line; assay: Cytotoxicity against mouse LL/2 cells at 0.8 uM after 72 hrs in presence of paclitaxel by crystal violet staining-based assay relative to control; assay type: functional, cell-based
[6] = target: T1, Protein deacetylase HDAC6 (Mus musculus); assay: Inhibition of HDAC6 in mouse LL/2 cells assessed as reduction in PD-L1 expression at 2 to 10 uM after 24 hrs by Western blot analysis; assay type: cell-based
[7] = target: T1, Protein deacetylase HDAC6 (Mus musculus); assay: Inhibition of HDAC6 in mouse LL/2 cells assessed as induction of alpha tubulin acetylation at 0.8 uM after 24 hrs by Western blot analysis relative to control; assay type: cell-based
[8] = target: T1, Protein deacetylase HDAC6 (Mus musculus); assay: Inhibition of HDAC6 in mouse LL/2 cells assessed as reduction in PD-L1 expression at 2 to 5 uM in presence of paclitaxel after 24 hrs by Western blot analysis; assay type: cell-based
[9] = tested on: Lewis lung carcinoma cell line; assay: Cytotoxicity against mouse LL/2 cells at 0.8 uM after 72 hrs in presence of paclitaxel by crystal violet staining-based assay; assay type: functional, cell-based
[10] = target: Histone deacetylase 1 (Homo sapiens) (UniProt Q13547); assay: Inhibition of HDAC1 in human A549 cells assessed as effect on histone H3 acetylation level at 1 uM after 24 hrs by Western blot analysis; assay type: cell-based
[11] = tested on: Lewis lung carcinoma cell line; assay: Cytotoxicity against mouse LL/2 cells at 0 to 10 uM after 72 hrs in presence of paclitaxel by MTT assay relative to control; assay type: functional, cell-based
In short: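 Mouse LL/2 lung cancer cells cultured for 72 h with increasing inhibitor concentrations (0–10 μM) together with paclitaxel. Viability read by MTT. Combination assessed by the Chou-Talalay method as a combination index.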

[12] = target: T1, Protein deacetylase HDAC6 (Mus musculus); assay: Inhibition of HDAC6 in mouse LL/2 cells assessed as induction of alpha tubulin acetylation at 0.8 uM in presence of paclitaxel after 24 hrs by Western blot analysis relative to control; assay type: cell-based
[13] = target: T1, Protein deacetylase HDAC6 (Mus musculus); assay: Inhibition of HDAC6 in mouse LL/2 cells assessed as induction of alpha tubulin acetylation at 4 uM in presence of paclitaxel after 24 hrs by Western blot analysis relative to control; assay type: cell-based
[14] = tested on: Lewis lung carcinoma cell line; assay: Antitumor activity against mouse LL/2 cells implanted in C57BL/6 mouse assessed as tumor growth inhibition at 20 mg/kg, po qd administered for 21 consecutive days; assay type: functional, organism-based
[15] = tested on: Lewis lung carcinoma cell line; assay: Induction of multi-nuclei formation in mouse LL/2 cells at 0.8 uM after 24 hrs in presence of paclitaxel by 4',6-diamidino-2-phenylindole staining-based assay; assay type: functional, cell-based

Sequence of Histone deacetylase 1 (Homo sapiens) (Q13547 whole entry): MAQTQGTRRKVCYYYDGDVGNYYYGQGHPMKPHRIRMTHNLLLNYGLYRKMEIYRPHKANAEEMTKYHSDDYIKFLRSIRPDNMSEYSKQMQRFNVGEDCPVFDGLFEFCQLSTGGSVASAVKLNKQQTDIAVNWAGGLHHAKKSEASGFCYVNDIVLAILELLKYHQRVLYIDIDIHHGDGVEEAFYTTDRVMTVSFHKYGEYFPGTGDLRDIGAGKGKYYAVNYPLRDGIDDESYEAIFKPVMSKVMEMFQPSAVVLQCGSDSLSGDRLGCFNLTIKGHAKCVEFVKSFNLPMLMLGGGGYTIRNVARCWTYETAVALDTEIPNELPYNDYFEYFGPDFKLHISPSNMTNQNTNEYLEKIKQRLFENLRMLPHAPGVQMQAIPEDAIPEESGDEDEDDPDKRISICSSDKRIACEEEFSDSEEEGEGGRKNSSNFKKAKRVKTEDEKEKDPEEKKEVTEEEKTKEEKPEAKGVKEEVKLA

| Structure (SMILES) | Ratio IC50 [1] | also measured |
| --- | --- | --- |
| COc1ccc(CCn2c(=O)c3ccccc3n(Cc3ccc(C(=O)NO)cc3)c2=O)cc1 | 369 | – |
| O=C(NO)c1ccc(Cn2c(=O)n(CCc3ccccc3)c(=O)c3ccc(C(F)(F)F)cc32)cc1 | 13 | – |
| O=C(NO)c1ccc(Cn2c(=O)n(CCc3ccccc3)c(=O)c3ccc(C4CC4)cc32)cc1 | 86 | – |
| CC(=O)O[C@H]1C(=O)[C@@]2(C)[C@H]([C@H](OC(=O)c3ccccc3)[C@]3(O)C[C@H](OC(=O)[C@H](O)[C@@H](NC(=O)c4ccccc4)c4ccccc4)C(C)=C1C3(C)C)[C@]1(OC(C)=O)CO[C@@H]1C[C@@H]2O | – | Activity [2]: Active; TGI [3]: inactive |
| O=C(NO)c1ccc(Cn2c(=O)n(CCc3ccc(F)cc3)c(=O)c3ccccc32)cc1 | 470 | – |
| Cc1ccc2c(=O)n(CCc3ccccc3)c(=O)n(Cc3ccc(C(=O)NO)cc3)c2c1 | 64 | – |
| O=C(NO)c1cc(Cn2c(=O)n(CCc3ccccc3)c(=O)c3ccccc32)cs1 | > 8 | – |
| O=C(NO)c1ccc(Cn2c(=O)n(CCc3ccccc3)c(=O)c3cc(F)ccc32)cc1 | 235 | – |
| O=C(NO)c1ccc(Cn2c(=O)n(CCc3ccc(O)cc3)c(=O)c3ccccc32)cc1 | 1820 | – |
| O=C(CCCCCCC(=O)Nc1ccccc1)NO | – | inhibition [4]: inactive |
| O=C(NO)c1cccc(Cn2c(=O)n(CCc3ccccc3)c(=O)c3ccccc32)c1 | > 2 | – |
| O=C(NO)c1ccc(Cn2c(=O)n(CCc3ccccc3)c(=O)c3ccccc32)cc1 | 2790 | Activity [5]: Active; inhibition [6]: Active; fold change (FC) [7]: 42.7; inhibition [8]: Active; Activity [9]: Active; inhibition [10]: inactive; Activity [11]: Active; fold change (FC) [12]: 74.7; inhibition [13]: Active; TGI [14]: inactive; Activity [15]: Active |
| O=C(NO)c1ccc(Cn2c(=O)n(CCc3cccc(C(F)(F)F)c3)c(=O)c3ccccc32)cc1 | 529 | Activity [9]: Active |
| O=C(NO)c1ccc(Cn2c(=O)n(CCc3cccc(F)c3)c(=O)c3ccccc32)cc1 | 1320 | – |
| O=C(NO)c1ccc(Cn2c(=O)n(CCc3ccccc3)c(=O)c3ccccc32)s1 | 1150 | – |
| O=C(NO)c1ccc(Cn2c(=O)n(CCc3ccccc3)c(=O)c3ccc(O)cc32)cc1 | 259 | – |
| COc1ccc2c(=O)n(CCc3ccccc3)c(=O)n(Cc3ccc(C(=O)NO)cc3)c2c1 | 235 | – |
| O=C(NO)c1ccc(Cn2c(=O)n(CCc3ccccc3)c(=O)c3ccsc32)cc1 | 443 | – |
| O=C(NO)c1ccc(Cn2c(=O)n(CCc3ccccc3)c(=O)c3ccc(F)cc32)cc1 | 1180 | – |
| O=C(NO)c1ccc(Cn2c(=O)n(CCc3ccccc3)c(=O)c3cccnc32)cc1 | 384 | – |
| O=C(NO)c1ccc(Cn2c(=O)n(CCc3ccccc3)c(=O)c3cc(Cl)ccc32)cc1 | 539 | – |
| O=C(NO)c1ccc(Cn2c(=O)n(CCc3ccccc3)c(=O)c3ccc(Cl)cc32)cc1 | 434 | – |
